Results: ChEMBL document CHEMBL4308843, “Identification of ABX-1431, a Selective Inhibitor of Monoacylglycerol Lipase and Clinical Candidate for Treatment of Neurological Disorders” (J Med Chem, 2018)
pIC50: −log10 of the molar value. Active and inactive are the calls of the source. The rule behind the calls is not given here.

How the values were obtained:
Monoglyceride lipase = target: T1, Monoglyceride lipase (Mus musculus, UniProt O35678); assay: Inhibition of MGLL derived from mouse brain homogenates preincubated for 30 mins followed by JW912 addition after 30 mins by gel-based ABPP assay; type: tissue-based
T1 sequence (O35678 whole entry): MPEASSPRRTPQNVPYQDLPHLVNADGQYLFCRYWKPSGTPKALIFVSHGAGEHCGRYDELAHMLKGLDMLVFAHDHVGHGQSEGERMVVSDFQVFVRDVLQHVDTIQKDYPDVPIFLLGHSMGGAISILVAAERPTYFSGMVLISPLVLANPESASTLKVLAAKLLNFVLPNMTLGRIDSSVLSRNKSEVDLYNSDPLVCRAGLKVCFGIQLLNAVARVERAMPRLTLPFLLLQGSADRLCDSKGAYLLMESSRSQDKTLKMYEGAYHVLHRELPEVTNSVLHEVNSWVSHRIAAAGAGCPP

Mus musculus = assay: In-vivo inhibition of MGLL in ICR mouse brain assessed as target engagement at 5 mg/kg, po measured 4 hrs post dose by gel-based ABPP assay relative to control; type: functional
In short: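 Mice received a single 5 mg/kg oral gavage dose. Whole brains were collected 4 h post-dose and target engagement was read by gel-based ABPP with FP-Rh probe.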

[1] = target: T2, Platelet-activating factor acetylhydrolase (Homo sapiens, UniProt Q13093); assay: Inhibition of PLA2G7 derived from human PC3 cell lysates preincubated for 30 mins followed by JW912 addition after 30 mins by gel-based ABPP assay; type: subcellular, Lysate
T2 sequence (Q13093 whole entry): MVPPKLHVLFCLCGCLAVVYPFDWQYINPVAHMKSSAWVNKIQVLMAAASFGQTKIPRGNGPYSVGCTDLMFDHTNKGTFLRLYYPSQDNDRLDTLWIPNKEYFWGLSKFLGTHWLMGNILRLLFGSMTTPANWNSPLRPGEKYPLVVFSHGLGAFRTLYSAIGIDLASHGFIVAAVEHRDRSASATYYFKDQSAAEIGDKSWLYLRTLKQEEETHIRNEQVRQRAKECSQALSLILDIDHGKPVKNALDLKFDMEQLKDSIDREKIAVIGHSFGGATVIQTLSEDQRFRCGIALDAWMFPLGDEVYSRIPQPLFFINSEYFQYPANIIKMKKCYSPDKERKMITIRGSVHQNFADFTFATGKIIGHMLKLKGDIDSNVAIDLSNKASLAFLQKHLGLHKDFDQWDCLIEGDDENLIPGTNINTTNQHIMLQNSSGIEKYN

[2] = Intrinsic clearance in human liver microsomes; type: ADME, Microsome; details: read-out: CLH
[3] = target: T3, Monoacylglycerol lipase ABHD6 (Homo sapiens, UniProt Q9BV23); assay: Inhibition of ABHD6 derived from human PC3 cell lysates preincubated for 30 mins followed by JW912 addition after 30 mins by gel-based ABPP assay; type: subcellular, Lysate
T3 sequence (Q9BV23 whole entry): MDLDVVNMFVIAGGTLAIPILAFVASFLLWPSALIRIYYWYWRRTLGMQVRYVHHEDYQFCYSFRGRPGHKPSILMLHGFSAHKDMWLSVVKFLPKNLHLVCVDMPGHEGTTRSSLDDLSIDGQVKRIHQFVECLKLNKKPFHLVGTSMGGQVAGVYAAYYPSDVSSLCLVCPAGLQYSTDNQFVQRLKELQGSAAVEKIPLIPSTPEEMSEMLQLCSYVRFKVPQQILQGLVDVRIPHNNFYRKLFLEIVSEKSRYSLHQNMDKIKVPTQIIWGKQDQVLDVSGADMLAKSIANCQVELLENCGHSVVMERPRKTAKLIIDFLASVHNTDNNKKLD

SMILES | pIC50 (Monoglyceride lipase) | pIC50 [1] | Activity (Mus musculus) | also measured
C#Cc1ccc(CN2CCN(C(=O)OC(C(F)(F)F)C(F)(F)F)CC2)c(N2CCCC2)c1 | 6.80 | – | – | –
O=C(OC(C(F)(F)F)C(F)(F)F)N1CCN(Cc2ccc(Cl)cc2N2CCN(CCF)CC2)CC1 | – | – | 75% | –
O=C(OC(C(F)(F)F)C(F)(F)F)N1CCN(Cc2c(Cl)cccc2N2CCOCC2)CC1 | – | < 5.00 | – | –
O=C(OC(C(F)(F)F)C(F)(F)F)N1CCN(Cc2cccc(Cl)c2N2CCOCC2)CC1 | – | – | – | microsomal CLint [2]: 76 µL/min/mg
O=C(OC(C(F)(F)F)C(F)(F)F)N1CCN(Cc2ccc(C(F)(F)F)cc2N2CCOCC2)CC1 | – | – | 100% | microsomal CLint [2]: 24 µL/min/mg
Cc1cc(Cl)ccc1C(c1ccc(Cl)cc1C)N1CCN(C(=O)OC(C(F)(F)F)C(F)(F)F)CC1 | – | < 5.00 | – | pIC50 [3]: < 5.00
O=C(OC(C(F)(F)F)C(F)(F)F)N1CCN(Cc2cc(Cl)ccc2N2CCOCC2)CC1 | – | < 5.00 | – | pIC50 [3]: < 5.00
O=C(OC(C(F)(F)F)C(F)(F)F)N1CCN(Cc2ccc(Cl)cc2N2CC3CCC(C2)O3)CC1 | – | – | 100% | –
O=C(OC(C(F)(F)F)C(F)(F)F)N1CCN(C(c2ccc(Cl)cc2)c2ccc(Cl)cc2)CC1 | – | < 6.00 | – | –
O=C(OC(C(F)(F)F)C(F)(F)F)N1CCN(Cc2ccc(Cl)cc2N2CCCCC2)CC1 | 6.92 | < 5.00 | – | –
O=C(OC(C(F)(F)F)C(F)(F)F)N1CCN(Cc2ccc(C(F)(F)F)cc2N2[C@@H]3CC[C@H]2COC3)CC1 | – | < 6.00 | 100% | –
O=C(OC(C(F)(F)F)C(F)(F)F)N1CCN(Cc2ccc(Cl)cc2N2CC[C@H]3CCCN3C2)CC1 | 7.18 | – | 50% | –
O=C(OC(C(F)(F)F)C(F)(F)F)N1CCN(Cc2ccc(Cl)cc2N2CCCC2)CC1 | – | – | – | microsomal CLint [2]: 34 µL/min/mg
O=C(OC(C(F)(F)F)C(F)(F)F)N1CCN(Cc2ccc(Cl)cc2N2CCOCC2)CC1 | – | – | – | microsomal CLint [2]: 45 µL/min/mg

Now from value to compound, other results behind:

pIC50 (Monoglyceride lipase) | pIC50 [1] | SMILES | Activity (Mus musculus) | also measured
6.62 | – | CN1CC2CN(c3cc(C(F)(F)F)ccc3CN3CCN(C(=O)OC(C(F)(F)F)C(F)(F)F)CC3)CC2C1 (centres undefined) | inactive | –
7.62 | < 6.00 | O=C(OC(C(F)(F)F)C(F)(F)F)N1CCN(Cc2ccc(C(F)(F)F)cc2N2CCC3(CCOCC3)C2)CC1 | 75% | –
7.77 | – | O=C(OC(C(F)(F)F)C(F)(F)F)N1CCN(Cc2ccc(C(F)(F)F)cc2N2CC3COCC3C2)CC1 (centres undefined) | 25% | –
7.82 | – | O=C(OC(C(F)(F)F)C(F)(F)F)N1CCN(Cc2ccc(C(F)(F)F)cc2N2CC[C@H](O)C2)CC1 | 75% | –
8.10 | – | O=C(OC(C(F)(F)F)C(F)(F)F)N1CCN(Cc2ccc(C(F)(F)F)cc2N2CC[C@@H](O)C2)CC1 | 100% | –
– | < 6.00 | O=C(OC(C(F)(F)F)C(F)(F)F)N1CCN(Cc2ccc(C(F)(F)F)cc2N2C[C@H]3CC[C@@H](C2)O3)CC1 | 100% | –
6.89 | – | O=C(OC(C(F)(F)F)C(F)(F)F)N1CCN(Cc2ccc(C(F)(F)F)cc2N2CCCCC2)CC1 | – | –
